Laboratory results published in ChEMBL document CHEMBL1275477, “Discovery and characterization of QPT-1, the progenitor of a new class of bacterial topoisomerase inhibitors” (Antimicrob Agents Chemother, 2008).
Converted amounts (≈) assume the structure as drawn.

Assays:
Format in all cases: functional
[1] = tested on: Staphylococcus aureus; experiment: Antibacterial activity against methicillin-susceptible Staphylococcus aureus UC9218 by broth microdilution method
How it was run: (§1)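 Broth microdilution MIC following National Committee for Clinical Laboratory Standards methods. Plasmid-borne GyrB in transformed S. aureus strains was overexpressed by adding 100 ng/ml doxycycline.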

[2] = tested on: Staphylococcus aureus; experiment: Antibacterial activity against Staphylococcus aureus UC9218 by broth microdilution method in presence of 25% serum; how it was run: as §1
[3] = tested on: Staphylococcus aureus; experiment: Antibacterial activity against Staphylococcus aureus UC9218 by broth microdilution method in presence of 50% serum; how it was run: as §1
[4] = tested on: Staphylococcus aureus; experiment: Antibacterial activity against methicillin and ciprofloxacin-resistant Staphylococcus aureus UC12673 by broth microdilution method; how it was run: as §1
[5] = tested on: Staphylococcus aureus; experiment: Antibacterial activity against methicillin-resistant Staphylococcus aureus UC9213 by broth microdilution method; how it was run: as §1
[6] = tested on: Staphylococcus epidermidis; experiment: Antibacterial activity against methicillin and ciprofloxacin-resistant Staphylococcus epidermidis UC12084 by broth microdilution method; how it was run: as §1
[7] = tested on: Streptococcus pneumoniae; experiment: Antibacterial activity against Streptococcus pneumoniae UC9912 by broth microdilution method; how it was run: as §1
[8] = tested on: Streptococcus pneumoniae; experiment: Antibacterial activity against Streptococcus pneumoniae UC15142 by broth microdilution method; how it was run: as §1
[9] = tested on: Streptococcus pyogenes; experiment: Antibacterial activity against Streptococcus pyogenes UC152 by broth microdilution method; how it was run: as §1
[10] = tested on: Enterococcus faecalis; experiment: Antibacterial activity against Enterococcus faecalis UC9217 by broth microdilution method; how it was run: as §1
[11] = tested on: Enterococcus faecium; experiment: Antibacterial activity against Enterococcus faecium UC12712 by broth microdilution method; how it was run: as §1
[12] = tested on: Haemophilus influenzae; experiment: Antibacterial activity against Haemophilus influenzae UC30063 by broth microdilution method; how it was run: as §1
[13] = tested on: Moraxella catarrhalis; experiment: Antibacterial activity against Moraxella catarrhalis UC3067 by broth microdilution method; how it was run: as §1
[14] = tested on: Escherichia coli; experiment: Antibacterial activity against Escherichia coli UC6674 by broth microdilution method; how it was run: as §1
[15] = tested on: Klebsiella pneumoniae; experiment: Antibacterial activity against Klebsiella pneumoniae UC12081 by broth microdilution method; how it was run: as §1
[16] = tested on: Pseudomonas aeruginosa; experiment: Antibacterial activity against Pseudomonas aeruginosa UC6676 by broth microdilution method; how it was run: as §1
[17] = tested on: Staphylococcus aureus; experiment: Antibacterial activity against methicillin-susceptible Staphylococcus aureus by broth microdilution method; how it was run: as §1
[18] = tested on: Staphylococcus aureus; experiment: Antibacterial activity against methicillin-resistant Staphylococcus aureus by broth microdilution method; how it was run: as §1
[19] = tested on: Staphylococcus aureus; experiment: Antibacterial activity against ciprofloxacin-resistant Staphylococcus aureus by broth microdilution method; how it was run: as §1
[20] = tested on: Streptococcus pneumoniae; experiment: Antibacterial activity against Streptococcus pneumoniae by broth microdilution method; how it was run: as §1
[21] = tested on: Streptococcus pneumoniae; experiment: Antibacterial activity against ciprofloxacin-resistant Streptococcus pneumoniae by broth microdilution method; how it was run: as §1

With `C[C@H]1CN2c3ccc([N+](=O)[O-])cc3CC3(C(=O)NC(=O)NC3=O)[C@@H]2[C@@H](C)O1` the MIC [1] was 128 µg/mL (≈ 342 µM), the MIC [2] was 128 µg/mL and the MIC [3] was > 128 µg/mL. For the same compound, the MIC [4] was > 64 µg/mL, the MIC [5] was > 64 µg/mL and the MIC [6] was > 64 µg/mL. The MIC [7] was > 128 µg/mL, the MIC [8] was > 128 µg/mL and the MIC [9] was > 64 µg/mL. The MIC [10] was > 128 µg/mL, the MIC [11] was > 64 µg/mL and the MIC [12] was > 128 µg/mL. The MIC [13] was > 64 µg/mL, the MIC [14] was > 128 µg/mL and the MIC [15] was > 64 µg/mL. For the same compound, the MIC [16] was > 64 µg/mL, the MIC [17] was > 64 µg/mL and the MIC50 [17] was > 64 µg/mL. For the same compound, the MIC90 [17] was > 64 µg/mL, the MIC [18] was > 64 µg/mL and the MIC50 [18] was > 64 µg/mL. For the same compound, the MIC90 [18] was > 64 µg/mL, the MIC [19] was 64 µg/mL (≈ 171 µM) and the MIC50 [19] was 64 µg/mL (≈ 171 µM). The MIC90 [19] was > 64 µg/mL, the MIC [20] was > 64 µg/mL and the MIC50 [20] was > 64 µg/mL. The MIC90 [20] was > 64 µg/mL, the MIC [21] was > 64 µg/mL and the MIC50 [21] was > 64 µg/mL. The MIC90 [21] was > 64 µg/mL.

Work on `C[C@@H]1CN2c3ccc([N+](=O)[O-])cc3CC3(C(=O)NC(=O)NC3=O)[C@H]2[C@H](C)O1` yielded an MIC [1] of 0.25 µg/mL (≈ 0.668 µM), an MIC [2] of 0.5 µg/mL and an MIC [3] of 1 µg/mL. The MIC [4] was 0.5 µg/mL (≈ 1.34 µM), the MIC [5] was 0.5 µg/mL (≈ 1.34 µM) and the MIC [6] was 0.5 µg/mL (≈ 1.34 µM). The MIC [7] was 2 µg/mL (≈ 5.34 µM), the MIC [8] was 2 µg/mL (≈ 5.34 µM) and the MIC [9] was 1 µg/mL (≈ 2.67 µM). The MIC [10] was 2 µg/mL (≈ 5.34 µM), the MIC [11] was 4 µg/mL (≈ 10.7 µM) and the MIC [12] was 0.125 µg/mL (≈ 0.334 µM). The MIC [13] was 1 µg/mL (≈ 2.67 µM), the MIC [14] was 2 µg/mL (≈ 5.34 µM) and the MIC [15] was > 64 µg/mL. The MIC [16] was > 64 µg/mL, the MIC50 [17] was 0.5 µg/mL (≈ 1.34 µM) and the MIC90 [17] was 0.5 µg/mL (≈ 1.34 µM). For the same compound, the MIC50 [18] was 0.5 µg/mL (≈ 1.34 µM), the MIC90 [18] was 0.5 µg/mL (≈ 1.34 µM) and the MIC50 [19] was 0.5 µg/mL (≈ 1.34 µM). For the same compound, the MIC90 [19] was 0.5 µg/mL (≈ 1.34 µM), the MIC50 [20] was 2 µg/mL (≈ 5.34 µM) and the MIC90 [20] was 4 µg/mL (≈ 10.7 µM). For the same compound, the MIC50 [21] was 2 µg/mL (≈ 5.34 µM) and the MIC90 [21] was 4 µg/mL (≈ 10.7 µM).
